Consider five compounds from ChEMBL document CHEMBL3217641, “Structure-function study of gemini derivatives with two different side chains at C-20, Gemini-0072 and Gemini-0097” (Medchemcomm, 2011).

Assay [1] in a line: Antiproliferative activity against ER negative human MCF10DCIS.com cells after 3 days by [3H]thymidine uptake assay.
Assay [2] is described as follows: Antiproliferative activity against ER positive human MCF10AT1 cells after 3 days by [3H]thymidine uptake assay relative to 1alpha,25(OH)2D3. The class given is functional.
The target in the next assay is T1, Vitamin D3 receptor A (Danio rerio, UniProt Q9PTN2).
T1 sequence (Q9PTN2 whole entry): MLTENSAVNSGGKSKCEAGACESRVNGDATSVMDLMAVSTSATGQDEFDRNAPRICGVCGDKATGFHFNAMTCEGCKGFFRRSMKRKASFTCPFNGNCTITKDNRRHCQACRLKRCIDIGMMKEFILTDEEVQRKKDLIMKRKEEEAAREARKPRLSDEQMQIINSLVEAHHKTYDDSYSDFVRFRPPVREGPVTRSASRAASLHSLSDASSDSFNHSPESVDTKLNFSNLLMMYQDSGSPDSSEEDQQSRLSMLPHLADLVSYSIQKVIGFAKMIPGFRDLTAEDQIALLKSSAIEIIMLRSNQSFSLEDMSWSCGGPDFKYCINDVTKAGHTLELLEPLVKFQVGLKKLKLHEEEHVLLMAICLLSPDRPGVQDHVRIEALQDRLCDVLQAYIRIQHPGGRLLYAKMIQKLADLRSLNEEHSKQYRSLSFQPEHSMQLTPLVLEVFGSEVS
Description: Agonist activity at zebrafish gal4-VDR LBD expressed in human MCF7 cells by luciferase reporter gene based transactivation assay. The class given is cell-based. The method, boiled down: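 MCF-7 cells (10^5/well) were grown overnight in phenol red-free DMEM with 10% charcoal-treated FBS and 0.6 μg/ml insulin. They were transfected with jetPEI using Gal4DBD-zVDR(156–453) (25 ng), ptk-LUC reporter (250 ng) and β-galactosidase control (50 ng). After 10 h, ligand at 0.1–100 nM or DMSO solvent was added. After 24 h, luciferase was read, normalized to β-gal, in triplicate.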

The nature of assay [3]: Antiproliferative activity against ER negative human MCF10DCIS.com cells after 3 days by [3H]thymidine uptake assay relative to 1alpha,25(OH)2D3.
Assay [4] in a line: Antiproliferative activity against ER positive human MCF10AT1 cells after 3 days by [3H]thymidine uptake assay. The class given is functional.
Assay [5] in a line: Antiproliferative activity against ER positive human MCF10CA1a cells after 3 days by [3H]thymidine uptake assay relative to 1alpha,25(OH)2D3. The class given is functional.
Assay [6] is described as follows: Antiproliferative activity against ER positive human MCF10CA1a cells after 3 days by [3H]thymidine uptake assay. The class given is functional.
The target of assay [7] is T2, Vitamin D3 receptor A (Danio rerio) (UniProt Q9PTN2).
T2 sequence (whole entry): T1 sequence (Q9PTN2 whole entry)
Description: Agonist activity at zebrafish gal4-VDR LBD expressed in human MCF7 cells by luciferase reporter gene based transactivation assay relative to 1alpha,25(OH)2D3. Conditions: tested as the 2H-labelled form. The class given is cell-based. Put shortly:
(§1)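 Transient transfection of MCF-7 cells (10^5/well, grown overnight in phenol red-free DMEM with 10% charcoal-treated FBS, gentamicin, insulin) with Gal4DBD-zVDR(156–453), ptk-LUC reporter, β-galactosidase control and carrier plasmid via jetPEI. After 10 h, ligands at 0.1, 1, 10, 100 nM versus DMSO solvent for 24 h. Luciferase normalized to β-galactosidase; triplicates, mean and S.D.; EC50 derived.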

For assay [8], the target named is T2, Vitamin D3 receptor A (Danio rerio). Description: Agonist activity at zebrafish gal4-VDR LBD expressed in human MCF7 cells by luciferase reporter gene based transactivation assay relative to parental gemini. The class given is cell-based. Conditions: tested as the 2H-labelled form. The method, boiled down:
as §1

For the compound `[2H]C([2H])([2H])C(O)(CCC[C@H](CC#CC(O)(C(F)(F)F)C(F)(F)F)[C@H]1CC[C@H]2/C(=C/C=C3C[C@H](O)C[C@@H](O)C3)CCC[C@]12C)C([2H])([2H])[2H]`, the IC50 was determined as 0.36 nM in assay [1], 0.51 nM in assay [4] and 0.15 nM in [6]. Besides, the “fold change (FC)” value in assay [2], in [3] and in [5] was 10 throughout. A half-maximal response on Vitamin D3 receptor A (EC50) required 0.25 nM.
Take `[2H]C([2H])([2H])C(O)(CCC[C@@H](CC#CC(O)(C(F)(F)F)C(F)(F)F)[C@H]1CC[C@H]2/C(=C/C=C3C[C@H](O)C[C@@H](O)C3)CCC[C@]12C)C([2H])([2H])[2H]`: the figures for the IC50 in [1], in [4] and in assay [6] were 0.23 nM, 0.23 nM and 0.09 nM, respectively. Also, the “fold change (FC)” value in assay [2], in assay [3] and in assay [5] was 10 throughout. In addition, at Vitamin D3 receptor A, the EC50 came to 0.15 nM.
Regarding `CC(C)(O)CCC[C@H](CC#CC(O)(C(F)(F)F)C(F)(F)F)[C@H]1CC[C@H]2/C(=C/C=C3C[C@H](O)C[C@@H](O)C3)CCC[C@]12C`, the fold change (FC) in assay [7] was determined as 22; in assay [8], 5.
Compound `C=C1/C(=C\C=C2/CCC[C@]3(C)[C@@H](C(CCCC(C)(C)O)CCCC(C)(C)O)CC[C@@H]23)C[C@H](O)C[C@H]1O` displayed an EC50 at Vitamin D3 receptor A of 1.2 nM.
In the case of `CC(C)(O)CCC[C@@H](CC#CC(O)(C(F)(F)F)C(F)(F)F)[C@H]1CC[C@H]2/C(=C/C=C3C[C@H](O)C[C@@H](O)C3)CCC[C@]12C`, the figures for the fold change (FC) in [7] and in assay [8] were 36 and 8, respectively.
